Results from ChEMBL document CHEMBL3124926, “Identification of highly efficacious glucocorticoid receptor agonists with a potential for reduced clinical bone side effects” (J Med Chem, 2014).

Experiments:
[1] = Half life in rat at 2 mg/kg, iv and 30 mg/kg, po; type: ADME, organism-based; conditions: in vivo
Method in brief: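 Rat PK: 2 mg/kg iv in 80/20 PEG/water and 30 mg/kg po in 80/18/2 PEG/water/Tween.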

[2] = test system: Mus musculus; test: Toxicity in collagen-induced B10.RIII mouse arthritis model assessed as change in AUC at 100 mg/kg, po qd for 35 days relative to 30% cremophor-treated control; type: organism-based; design: dose 100 mg/kg, route oral; conditions: in vivo, 840 h
Method in brief: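 Female B10.RIII mice were immunized with porcine type II collagen in complete Freund's adjuvant, enrolled at arthritis onset (10/group), and dosed orally once daily for five weeks in 30% cremophor vehicle. Four paws were scored 1–4 (max 16), as AUC. Serum biomarkers were taken at day 35. Femur cortical thickness was measured by microCT in non-immunized, age-matched mice dosed identically.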

[3] = test system: Mus musculus; test: Toxicity in collagen-induced B10.RIII mouse arthritis model assessed as change in triglyceride level at 100 mg/kg, po qd for 35 days relative to 1% methylcellulose-treated control; type: organism-based; design: dose 100 mg/kg, route oral; conditions: in vivo, 840 h
Method in brief: (§1)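 Female B10.RIII mice were immunized at 12–15 weeks with porcine type II collagen emulsified in complete Freund's adjuvant (100 μg intradermal, tail base). Animals were enrolled at first arthritis signs, 10 per group, and dosed orally once daily for five weeks in 1% methylcellulose. Paws were scored 1–4 each (max 16), with AUC taken. Serum was collected at day 35. Femur cortical thickness was measured by microCT in non-immunized, age-matched mice given the same dosing.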

[4] = test system: Mus musculus; test: Toxicity in collagen-induced B10.RIII mouse arthritis model assessed as change in insulin level at 100 mg/kg, po qd for 35 days relative to 1% methylcellulose-treated control; type: organism-based; design: dose 100 mg/kg, route oral; conditions: in vivo, 840 h; method in brief: as §1

Row | half-life [1] | Compound | Activity [2] | Activity [3] | Activity [4]
1 | 30 min | Cc1ccc(F)cc1C(C)(C)C[C@@](O)(Cc1cc2nnccc2[nH]1)C(F)(F)F | -53% |  | 
2 |  | Cc1ccc(F)cc1C(C)(C)C[C@@](O)(Cc1cc2ncncc2[nH]1)C(F)(F)F |  | -14% | 17%
